# Laboratory results taken from ChEMBL document CHEMBL1152494, “Synthesis of some new 1,3,4-thiadiazol-2-ylmethyl-1,2,4-triazole derivatives and investigation of their antimicrobial activities” (2009).
# Active and inactive are the calls of the source. The rule behind the calls is not given here.
# Key:
# Escherichia coli [1] = experiment: Antimicrobial activity against Escherichia […] at 10 ug after 18 hrs by agar-well diffusion assay; format: functional; settings: read-out: IZ
# Procedure, shortened: (§1)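 Bacteria were suspended in Mueller Hinton broth at about 10⁶ cfu/mL and flood-inoculated onto Mueller Hinton agar, then dried. Samples in DMSO went into 5-mm cork-bored wells. Plates were incubated 18 h at 35 °C and the zone of inhibition was read. Ampicillin was the standard, with a DMSO solvent control.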
# [2] = tested on: Yersinia pseudotuberculosis; experiment: Antimicrobial activity against Yersinia pseudotuberculosis ATCC 911 at 10 ug after 18 hrs by agar-well diffusion assay; format: functional; settings: ATCC 911, 18 h, read-out: IZ; procedure, shortened: as §1
# Pseudomonas aeruginosa [3] = experiment: Antimicrobial activity against Pseudomonas aeruginosa ATCC 27853 at 10 ug after 18 hrs by agar-well diffusion assay; format: functional; settings: ATCC 27853, 18 h, read-out: IZ
# Procedure, shortened: (§2)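 Organisms suspended in Mueller Hinton broth, diluted to about 10⁶ cfu/mL, and flood-inoculated onto Mueller Hinton agar, then dried. Samples dissolved in DMSO were added to 5 mm wells cut in the agar. Plates were incubated 18 h at 35 °C, and inhibition zones were measured. Ampicillin was the standard drug, with a DMSO solvent control.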
# Enterococcus faecalis [4] = experiment: Antimicrobial activity against Enterococcus faecalis ATCC 29212 at 10 ug after 18 hrs by agar-well diffusion assay; format: functional; settings: ATCC 29212, 18 h, read-out: IZ; procedure, shortened: as §2
# Staphylococcus aureus [5] = experiment: Antimicrobial activity against Staphylococcus aureus ATCC […] at 10 ug after 18 hrs by agar-well diffusion assay; format: functional; settings: ATCC 25923, 18 h, read-out: IZ; procedure, shortened: as §2
# Bacillus cereus [6] = experiment: Antimicrobial activity against Bacillus cereus 702 Roma at 10 ug after 18 hrs by agar-well diffusion assay; format: functional; settings: read-out: IZ; procedure, shortened: as §2
# Candida tropicalis [7] = experiment: Antimicrobial activity against Candida tropicalis ATCC 13803 at 5 ug after 18 hrs by agar-well diffusion assay; format: functional
# Procedure, shortened: (§3)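 Yeasts were suspended in Mueller Hinton broth at about 10⁶ cfu/mL and flood-inoculated onto Sabouraud dextrose agar, then dried. Samples in DMSO went into 5-mm wells. Plates were incubated 18 h at 35 °C and inhibition zones were measured. Fluconazole was the standard, with a DMSO solvent control.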
# Candida albicans [8] = experiment: Antimicrobial activity against Candida albicans ATCC 60193 at 5 ug after 18 hrs by agar-well diffusion assay; format: functional; procedure, shortened: as §3
# [9] = tested on: Yersinia pseudotuberculosis; experiment: Antimicrobial activity against Yersinia pseudotuberculosis ATCC 911 after 18 hrs by agar-well diffusion assay; format: functional; procedure, shortened: as §1
# Escherichia coli [10] = experiment: Antimicrobial activity against Escherichia […] after 18 hrs by agar-well diffusion assay; format: functional; procedure, shortened: as §2
# Pseudomonas aeruginosa [11] = experiment: Antimicrobial activity against Pseudomonas aeruginosa ATCC 27853 after 18 hrs by agar-well diffusion assay; format: functional; procedure, shortened: as §2
# Enterococcus faecalis [12] = experiment: Antimicrobial activity against Enterococcus faecalis ATCC 29212 after 18 hrs by agar-well diffusion assay; format: functional; procedure, shortened: as §2
# Staphylococcus aureus [13] = experiment: Antimicrobial activity against Staphylococcus aureus ATCC […] after 18 hrs by agar-well diffusion assay; format: functional, ATCC 25923; procedure, shortened: as §2
# Bacillus cereus [14] = experiment: Antimicrobial activity against Bacillus cereus 702 Roma after 18 hrs by agar-well diffusion assay; format: functional; procedure, shortened: as §2
# Candida tropicalis [15] = experiment: Antimicrobial activity against Candida tropicalis ATCC 13803 after 18 hrs by agar-well diffusion assay; format: functional
# Procedure, shortened: (§4)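 Yeast suspended in Mueller Hinton broth at about 10⁶ cfu/mL and flood-inoculated onto Sabouraud dextrose agar, then dried. Samples dissolved in DMSO were placed in 5 mm wells bored in the agar. After 18 h at 35 °C, the zone of inhibition was measured. Fluconazole was the standard drug, with a DMSO solvent control.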
# Candida albicans [16] = experiment: Antimicrobial activity against Candida albicans ATCC 60193 after 18 hrs by agar-well diffusion assay; format: functional; procedure, shortened: as §4
SMILES,zone of inhibition at 10 µg/disc (Escherichia coli [1]) [mm],zone of inhibition at 10 µg/disc [2] [mm],zone of inhibition at 10 µg/disc (Pseudomonas aeruginosa [3]) [mm],zone of inhibition at 10 µg/disc (Enterococcus faecalis [4]) [mm],zone of inhibition at 10 µg/disc (Staphylococcus aureus [5]) [mm],zone of inhibition at 10 µg/disc (Bacillus cereus [6]) [mm],inhibition zone (IZ) (Candida tropicalis [7]),inhibition zone (IZ) (Candida albicans [8]),inhibition zone (IZ) [9],inhibition zone (IZ) (Escherichia coli [10]),inhibition zone (IZ) (Pseudomonas aeruginosa [11]),inhibition zone (IZ) (Enterococcus faecalis [12]),inhibition zone (IZ) (Staphylococcus aureus [13]) [mm],inhibition zone (IZ) (Bacillus cereus [14]),inhibition zone (IZ) (Candida tropicalis [15]),inhibition zone (IZ) (Candida albicans [16]),inhibition zone (IZ) (Staphylococcus aureus [13]; ATCC 25923),"zone of inhibition at 5 µg/disc (Candida tropicalis [7]; ATCC 13803, 18 h, read-out: IZ) [mm]","zone of inhibition at 5 µg/disc (Candida albicans [8]; ATCC 60193, 18 h, read-out: IZ) [mm]"
CC1(C)S[C@@H]2[C@H](NC(=O)[C@H](N)c3ccccc3)C(=O)N2[C@H]1C(=O)O [AMPICILLIN],10,18,18,10,35,15,inactive,inactive,,,,,,,,,,,
COc1ccc(/C=N/n2c(-c3ccc(C)cc3)nn(Cc3nnc(S)n3-c3ccc(F)cc3)c2=O)cc1,,,,,,,,,30 mm,30 mm,35 mm,24 mm,26,22 mm,inactive,inactive,,,
COc1ccc(NC(=S)NNC(=O)Cn2nc(-c3ccc(C)cc3)n(N)c2=O)cc1,,,,,,,,,25 mm,24 mm,35 mm,28 mm,28,22 mm,inactive,inactive,,,
CCSc1nnc(Cn2nc(-c3ccc(C)cc3)n(N)c2=O)n1-c1ccc(F)cc1,,,,,,,,,inactive,inactive,inactive,inactive,8,9 mm,6 mm,6 mm,,,
Cc1ccc(-c2nn(Cc3nn(CNCCN4CCOCC4)c(=S)n3-c3ccccc3)c(=O)n2N)cc1,,,,,,,,,inactive,inactive,inactive,inactive,,inactive,inactive,inactive,inactive,,
Cc1ccc(-c2nn(Cc3nn(CN4CCN(C)CC4)c(=S)n3-c3ccc(F)cc3)c(=O)n2/N=C/c2ccc(F)cc2)cc1,,,,,,,,,inactive,inactive,inactive,inactive,,8 mm,inactive,inactive,inactive,,
Cc1ccc(-c2nn(Cc3nnc(S)n3-c3ccc(F)cc3)c(=O)n2N)cc1,,,,,,,,,26 mm,30 mm,35 mm,30 mm,26,25 mm,inactive,inactive,,,
COc1ccc(-n2c(Cn3nc(-c4ccc(C)cc4)n(N)c3=O)nnc2SC)cc1,,,,,,,,,inactive,inactive,inactive,inactive,,inactive,inactive,inactive,inactive,,
Cc1ccc(-c2nn(CC(=O)NNC(=S)Nc3ccc(F)cc3)c(=O)n2N)cc1,,,,,,,,,28 mm,34 mm,35 mm,30 mm,30,22 mm,inactive,inactive,,,
OC(Cn1cncn1)(Cn1cncn1)c1ccc(F)cc1F [FLUCONAZOLE],,,,,,,,,,,,,,,,,,25,25
COc1ccc(-n2c(S)nnc2Cn2nc(-c3ccc(C)cc3)n(N)c2=O)cc1,,,,,,,,,22 mm,28 mm,30 mm,25 mm,30,25 mm,inactive,inactive,,,
Cc1ccc(-c2nn(Cc3nnc(S)n3-c3ccc(F)cc3)c(=O)n2/N=C/c2ccc(F)cc2)cc1,,,,,,,,,22 mm,25 mm,30 mm,20 mm,24,20 mm,inactive,inactive,,,
Cc1ccc(-c2nn(CC(=O)NNC(=S)Nc3ccccc3)c(=O)n2N)cc1,,,,,,,,,inactive,inactive,inactive,inactive,6,inactive,inactive,inactive,,,
CSc1nnc(Cn2nc(-c3ccc(C)cc3)n(N)c2=O)n1-c1ccccc1,,,,,,,,,inactive,inactive,inactive,inactive,,inactive,inactive,inactive,inactive,,
Cc1ccc(-c2nn(Cc3nnc(S)n3-c3ccccc3)c(=O)n2N)cc1,,,,,,,,,22 mm,25 mm,30 mm,20 mm,24,20 mm,inactive,inactive,,,
Cc1ccc(-c2nn(Cc3nnc(N(C)c4ccccc4)s3)c(=O)n2N)cc1,,,,,,,,,inactive,inactive,inactive,inactive,,7 mm,6 mm,inactive,inactive,,
Cc1ccc(-c2nn(Cc3nnc(S)n3-c3ccccc3)c(=O)n2/N=C/c2ccc(F)cc2)cc1,,,,,,,,,25 mm,25 mm,30 mm,20 mm,28,20 mm,inactive,inactive,,,
Cc1ccc(-c2nn(Cc3nn(CN4CCN(C)CC4)c(=S)n3-c3ccccc3)c(=O)n2N)cc1,,,,,,,,,inactive,inactive,inactive,inactive,,inactive,inactive,inactive,inactive,,
COc1ccc(Nc2nnc(Cn3nc(-c4ccc(C)cc4)n(N)c3=O)s2)cc1,,,,,,,,,22 mm,30 mm,>30 mm,20 mm,28,23 mm,inactive,inactive,,,
Cc1ccc(-c2nn(Cc3nnc(Nc4ccc(F)cc4)s3)c(=O)n2N)cc1,,,,,,,,,inactive,inactive,inactive,inactive,,inactive,inactive,inactive,inactive,,
Cc1ccc(-c2nn(Cc3nnc(Nc4ccccc4)s3)c(=O)n2N)cc1,,,,,,,,,inactive,inactive,inactive,inactive,,inactive,inactive,inactive,inactive,,
